By MIC is commonly meant the lowest concentration that inhibits growth of the organism. As usually defined, the GI50 is the concentration at which growth is held to half of that of the control. The term CC50 denotes the concentration that lowers cell viability or growth by half.

Converted amounts (≈) assume the structure as drawn.

We go through 3 compounds from ChEMBL document CHEMBL1143019, “Hybrid molecules of estrone: new compounds with potential antibacterial, antifungal, and antiproliferative activities” (2007).

What all share (type): functional
In assay [1] the test system is Staphylococcus aureus. Kind of assay: Antibacterial activity against Staphylococcus aureus SG 511 after 24 hrs by micro-broth dilution method. As to conditions: SG 511, 24 h. In outline: (§1)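 Microbroth dilution per NCCLS guidelines. Bacteria grown overnight at 37 °C in Mueller–Hinton broth. Compound solution serially diluted twofold in MHB, then wells inoculated to a final 5×10⁵ CFU/mL. Incubated 24 h at 37 °C. MIC (µg/mL) read on an automatic plate reader as the lowest dilution allowing no visible growth.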
For orientation: Broth dilution looks for growth in wells or tubes with falling amounts of substance.

Assay [2] deals with Staphylococcus aureus. Kind of assay: Antibacterial activity against methicillin-resistant Staphylococcus aureus 994/93 after 24 hrs by micro-broth dilution method. In outline:
(§2)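 Broth microdilution per NCCLS in Mueller–Hinton broth. Overnight cultures grown at 37 °C. Compound serially diluted twofold, then wells inoculated to a final 5×10⁵ CFU/mL. Plates held at 37 °C for 24 h. MIC (µg/mL) read on an automatic plate reader as the lowest dilution with no visible growth.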

The subject of assay [3] is Micrococcus luteus. Kind of assay: Antibacterial activity against Micrococcus luteus ATCC 10240 after 24 hrs by microbroth dilution method. The following applies: ATCC 10240, 24 h. In short, it runs like this:
as §1

Assay [4] deals with Enterococcus faecalis. Kind of assay: Antibacterial activity against Enterococcus faecalis 1528 after 24 hrs by micro-broth dilution method. In short, it runs like this:
as §1

Assay [5] has as its system Mycolicibacterium smegmatis. Description: Antimicrobial activity against Mycobacterium smegmatis SG 987 after 24 hrs by micro-broth dilution method. In short, it runs like this:
as §1

In assay [6] the test system is Mycolicibacterium aurum. Kind of assay: Antimicrobial activity against Mycobacterium aurum SB 66 after 24 hrs by micro-broth dilution method. In short, it runs like this: as §1
Assay [7] deals with Mycolicibacterium vaccae. Kind of assay: Antimicrobial activity against Mycobacterium vaccae 10670 after 24 hrs by micro-broth dilution method. In short, it runs like this: as §1
Assay [8] concerns Mycolicibacterium fortuitum. Kind of assay: Antimicrobial activity against Mycobacterium fortuitum Borstel after 24 hrs by microbroth dilution method. In short, it runs like this:
as §1

In assay [9] the test system is Staphylococcus aureus. Description: Antibacterial activity against methicillin-resistant Staphylococcus aureus 134/94 after 24 hrs by microbroth dilution method. In outline: as §2
Assay [10] concerns Mycobacterium tuberculosis. Description: Antimicrobial activity against Mycobacterium tuberculosis My 331/88 after 14 days. As to conditions: 336 h.
Assay [11] concerns Mycobacterium tuberculosis. Kind of assay: Antimicrobial activity against Mycobacterium tuberculosis My 331/88 after 21 days. The following applies: 504 h.
Assay [12] concerns Mycobacterium avium. Description: Antimicrobial activity against Mycobacterium avium My 330/88 after 14 days. As to conditions: 336 h.
In assay [13] the test system is Mycobacterium avium. Kind of assay: Antimicrobial activity against Mycobacterium avium My 330/88 after 21 days. The following applies: 504 h.
Assay [14] concerns Mycobacterium kansasii. Kind of assay: Antimicrobial activity against Mycobacterium kansasii My 235/80 after 7 days. As to conditions: 168 h. In outline:
(§3)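 Run in Šula semisynthetic liquid medium containing bovine serum. Compounds added as DMSO solutions at final concentrations of […]. Each strain was also inoculated onto Löwenstein–Jensen medium to control inoculum sterility and growth.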

Assay [15] relates to Mycobacterium kansasii. Kind of assay: Antimicrobial activity against Mycobacterium kansasii My 235/80 after 14 days. As to conditions: 336 h. In short, it runs like this:
as §3

Assay [16] concerns Mycobacterium kansasii. Kind of assay: Antimicrobial activity against Mycobacterium kansasii My 235/80 after 21 days. The following applies: 504 h. In outline:
as §3

Assay [17] relates to Mycobacterium kansasii. Kind of assay: Antimicrobial activity against Mycobacterium kansasii My 6509/96 after 7 days. The following applies: 168 h. In short, it runs like this: as §3
In assay [18] the test system is Mycobacterium kansasii. Description: Antimicrobial activity against Mycobacterium kansasii My 6509/96 after 14 days. The following applies: 336 h. In outline:
as §3

Assay [19] relates to Mycobacterium kansasii. Description: Antimicrobial activity against Mycobacterium kansasii My 6509/96 after 21 days. As to conditions: 504 h. In outline:
as §3

Assay [20] has as its system L929. Description: Antiproliferative activity against mouse L929 cells after 72 hrs. As to conditions: L929, 72 h. In outline:
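About 10,000 adherent cells per well in RPMI 1640 with 10% heat-inactivated FBS and penicillin/streptomycin, without HEPES. Exposed to 10 concentrations for 72 h at 37 °C in humidified 5% CO₂. Monolayers fixed with glutaraldehyde, stained 15 min with 0.05% methylene blue, and eluted with 0.33 N HCl; OD read at 630 nm. GI50 derived from dose–response curves relative to control.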

The test system of assay [21] is K562. Kind of assay: Antiproliferative activity against human K562 cells after 72 hrs. As to conditions: K562, 72 h. In short, it runs like this: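 About 10,000 suspension cells per well in RPMI 1640 with 10% heat-inactivated FBS and penicillin/streptomycin, without HEPES. Exposed to 10 concentrations for 72 h at 37 °C in humidified 5% CO₂. Wells diluted 1:50 in CASYTON and counted electronically, each result the mean of three successive counts. GI50 is where the concentration–response curve crosses 50% of control cell count.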

Assay [22] relates to HeLa. Kind of assay: Cytotoxicity against human HeLa cells after 72 hrs. As to conditions: for CC50: Homo sapiens, HeLa, 72 h. In outline:
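About 10,000 cells per well in RPMI 1640 were preincubated 48 h without compound. The 10 test concentrations were then applied onto the monolayers and incubated 72 h at 37 °C in humidified 5% CO₂. Monolayers fixed with glutaraldehyde, stained with 0.05% methylene blue, and eluted with 0.33 N HCl; optical density measured at 630 nm.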

As for `O=C(O)c1cn(C2CC2)c2cc(N3CCNCC3)c(F)cc2c1=O` [CIPROFLOXACIN], the MIC is 0.2 µg/mL (≈ 0.604 µM) in [1]; over 100 µg/mL in assay [2]; 12.5 µg/mL (≈ 37.7 µM) in [3]; 0.8 µg/mL (≈ 2.41 µM) in [4]; 0.78 µg/mL (≈ 2.35 µM) in assay [5]; 0.1 µg/mL (≈ 0.302 µM) in assay [6]. The MIC in [7] came out at 0.78 µg/mL (≈ 2.35 µM); in [8], 0.4 µg/mL (≈ 1.21 µM).

With `c1ccc(CSc2ccncc2)cc1`, the MIC in [1] was 100 µg/mL (≈ 497 µM); in assay [2], 100 µg/mL (≈ 497 µM); in assay [9] it was over 100 µg/mL; in assay [3], 100 µg/mL (≈ 497 µM); in assay [4] it was 100 µg/mL (≈ 497 µM); in assay [5], 100 µg/mL (≈ 497 µM). Moreover, the MIC in [6] worked out at 25 µg/mL (≈ 124 µM); in assay [7], 50 µg/mL (≈ 248 µM); in [8] it was 50 µg/mL (≈ 248 µM); in [10] it was 125 µM (≈ 25.2 µg/mL); in assay [11], 125 µM (≈ 25.2 µg/mL); in assay [12], 125 µM (≈ 25.2 µg/mL). In addition, the minimal inhibitory concentration (MIC) in [13] turned out to be 125 µM (≈ 25.2 µg/mL); in [14], 62.5 µM (≈ 12.6 µg/mL); in assay [15], 125 µM (≈ 25.2 µg/mL); in assay [16] it was 125 µM (≈ 25.2 µg/mL); in assay [17], 62.5 µM (≈ 12.6 µg/mL); in assay [18] it was 125 µM (≈ 25.2 µg/mL). The compound further yielded an MIC in assay [19] of 125 µM (≈ 25.2 µg/mL). Besides, the GI50 in assay [20] was 34.3 µg/mL (≈ 170 µM); in assay [21], over 50 µg/mL. Further, the CC10 in [22] stood at 14 µg/mL (≈ 69.6 µM). Besides, the CC50 in assay [22] is 23.6 µg/mL (≈ 117 µM).

For `Clc1ccc(CSc2ccncc2)cc1`, the MIC was 50 µg/mL (≈ 212 µM) in [1]; 100 µg/mL (≈ 424 µM) in assay [2]; over 100 µg/mL in assay [9]; 50 µg/mL (≈ 212 µM) in assay [3]; 100 µg/mL (≈ 424 µM) in [4]; 25 µg/mL (≈ 106 µM) in assay [5]. The MIC in [6] worked out at 12.5 µg/mL (≈ 53 µM); in assay [7], 25 µg/mL (≈ 106 µM); in assay [8], 12.5 µg/mL (≈ 53 µM); in [10], 32 µM (≈ 7.54 µg/mL); in [11] it was 62.5 µM (≈ 14.7 µg/mL); in [12] it was 62.5 µM (≈ 14.7 µg/mL). The MIC worked out at 62.5 µM (≈ 14.7 µg/mL) in [13]; 32 µM (≈ 7.54 µg/mL) in assay [14]; 62.5 µM (≈ 14.7 µg/mL) in assay [15]; 62.5 µM (≈ 14.7 µg/mL) in assay [16]; 32 µM (≈ 7.54 µg/mL) in [17]; 62.5 µM (≈ 14.7 µg/mL) in assay [18]. The MIC in assay [19] was found to be 62.5 µM (≈ 14.7 µg/mL). Also, the GI50 in assay [20] came out at 21.2 µg/mL (≈ 89.9 µM); in assay [21] it was 19.8 µg/mL (≈ 84 µM). Further, in [22], the CC10 was determined as 8.6 µg/mL (≈ 36.5 µM). In [22], this compound returned a CC50 of 16.3 µg/mL (≈ 69.1 µM).
